Source: ChEMBL document CHEMBL1135768, “Design, synthesis, and SAR of tachykinin antagonists: modulation of balance in NK(1)/NK(2) receptor antagonist activity” (J Med Chem, 2002)

How the values were obtained:
[1] = test system: Substance-P receptor (Oryctolagus cuniculus); test: Tested for the binding affinity towards tachykinin receptor 1 (NK1) in rabbit pulmonary artery tissue
[2] = molecular target: T1, Substance-K receptor (Oryctolagus cuniculus) (UniProt P79218); test: Tested for the binding affinity towards tachykinin receptor 2 (NK2) in rabbit pulmonary artery tissue
T1 sequence (whole entry): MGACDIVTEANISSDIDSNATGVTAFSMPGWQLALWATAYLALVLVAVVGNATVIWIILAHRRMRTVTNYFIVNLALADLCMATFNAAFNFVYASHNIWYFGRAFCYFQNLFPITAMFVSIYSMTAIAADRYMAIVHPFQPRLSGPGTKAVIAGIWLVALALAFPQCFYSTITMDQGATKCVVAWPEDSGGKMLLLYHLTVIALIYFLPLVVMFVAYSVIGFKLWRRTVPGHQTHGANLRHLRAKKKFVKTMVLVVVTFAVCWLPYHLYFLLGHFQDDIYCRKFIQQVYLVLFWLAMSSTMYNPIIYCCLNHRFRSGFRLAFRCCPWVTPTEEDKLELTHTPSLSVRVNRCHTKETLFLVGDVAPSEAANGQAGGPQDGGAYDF

[3] = molecular target: Substance-P receptor (Cavia porcellus) (UniProt P30547); test: In vivo potency as dose ratio (ED50 ratio for Tachykinin receptor 1 in presence and absence of antagonist) in guinea pig PMM after oral administration at a dose 30 uM/Kg
Chain of Substance-P receptor (Cavia porcellus) (P30547 whole entry): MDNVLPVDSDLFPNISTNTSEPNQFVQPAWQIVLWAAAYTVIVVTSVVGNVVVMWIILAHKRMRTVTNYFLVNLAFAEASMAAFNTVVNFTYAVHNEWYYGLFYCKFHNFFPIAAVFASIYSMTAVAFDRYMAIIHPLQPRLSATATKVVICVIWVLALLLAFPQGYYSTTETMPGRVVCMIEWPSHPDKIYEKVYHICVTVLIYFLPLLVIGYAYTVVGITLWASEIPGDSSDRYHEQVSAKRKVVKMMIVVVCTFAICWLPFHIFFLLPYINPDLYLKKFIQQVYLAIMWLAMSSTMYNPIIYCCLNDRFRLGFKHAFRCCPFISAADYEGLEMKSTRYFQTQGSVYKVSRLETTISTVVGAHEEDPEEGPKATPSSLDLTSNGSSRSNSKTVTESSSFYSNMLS

[4] = molecular target: Substance-P receptor (Cavia porcellus) (UniProt P30547); test: In vivo potency as dose ratio (ED50 ratio for Tachykinin receptor 1 in presence and absence of antagonist) in guinea pig PMM after intravenous administration at a dose 10 uM/Kg
[5] = molecular target: T2, Substance-K receptor (Cavia porcellus) (UniProt Q64077); test: In vivo potency as dose ratio (ED50 ratio for Tachykinin receptor 2 (NK2) in presence and absence of antagonist) in guinea pig PMM after oral administration at a dose 30 uM/Kg
T2 sequence (whole entry): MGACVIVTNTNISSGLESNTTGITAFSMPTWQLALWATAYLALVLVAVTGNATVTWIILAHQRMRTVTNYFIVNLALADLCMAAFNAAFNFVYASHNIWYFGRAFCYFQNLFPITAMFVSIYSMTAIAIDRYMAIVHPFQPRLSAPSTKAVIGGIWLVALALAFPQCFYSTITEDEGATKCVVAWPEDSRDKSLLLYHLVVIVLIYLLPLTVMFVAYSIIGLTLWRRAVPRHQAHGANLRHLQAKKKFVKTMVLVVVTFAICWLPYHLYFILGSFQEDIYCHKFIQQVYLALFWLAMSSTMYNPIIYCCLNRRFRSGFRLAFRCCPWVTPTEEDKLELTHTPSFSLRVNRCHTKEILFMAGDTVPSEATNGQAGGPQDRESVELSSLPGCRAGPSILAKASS

[6] = molecular target: T2, Substance-K receptor (Cavia porcellus); test: In vivo potency as dose ratio (ED50 ratio for Tachykinin receptor 2 (NK2) in presence and absence of antagonist) in guinea pig PMM after intravenous administration at a dose 10 uM/Kg
[7] = molecular target: T3, Substance-K receptor (Homo sapiens, UniProt P21452); test: Inhibition of binding of [3H]NKA to human Tachykinin receptor 2 (NK2) expressed in mouse erythroleukemia cells; type: cell-based
T3 sequence (P21452 whole entry): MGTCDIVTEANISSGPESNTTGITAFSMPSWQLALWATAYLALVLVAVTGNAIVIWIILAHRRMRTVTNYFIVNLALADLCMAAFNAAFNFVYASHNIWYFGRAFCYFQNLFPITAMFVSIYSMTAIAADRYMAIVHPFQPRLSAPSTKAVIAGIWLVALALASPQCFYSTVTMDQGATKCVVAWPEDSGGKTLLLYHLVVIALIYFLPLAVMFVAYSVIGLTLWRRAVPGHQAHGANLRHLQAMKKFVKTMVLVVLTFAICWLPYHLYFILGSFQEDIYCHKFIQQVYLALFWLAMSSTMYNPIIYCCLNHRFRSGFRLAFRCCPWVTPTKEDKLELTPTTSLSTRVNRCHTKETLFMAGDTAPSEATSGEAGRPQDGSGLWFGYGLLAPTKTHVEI

[8] = Bioavailability in dog (dose 1-10 uM/kg i.v.); type: ADME, organism-based, Canis lupus familiaris; settings: in vivo, iv
Outline: (§1)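 Compound given to rat (n = 3) or dog (n = 1) by iv bolus at 1–10 μmol/kg, or orally at 10–100 μmol/kg, as a solution in 75% poly(ethylene glycol) 400 in normal saline.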

[9] = molecular target: T4, Neuromedin-K receptor (Homo sapiens, UniProt P29371); test: Inhibition of binding of [125I]MPNI to human Tachykinin receptor 3 (NK3) expressed in mouse erythroleukemia cells; type: cell-based
T4 sequence (P29371 whole entry): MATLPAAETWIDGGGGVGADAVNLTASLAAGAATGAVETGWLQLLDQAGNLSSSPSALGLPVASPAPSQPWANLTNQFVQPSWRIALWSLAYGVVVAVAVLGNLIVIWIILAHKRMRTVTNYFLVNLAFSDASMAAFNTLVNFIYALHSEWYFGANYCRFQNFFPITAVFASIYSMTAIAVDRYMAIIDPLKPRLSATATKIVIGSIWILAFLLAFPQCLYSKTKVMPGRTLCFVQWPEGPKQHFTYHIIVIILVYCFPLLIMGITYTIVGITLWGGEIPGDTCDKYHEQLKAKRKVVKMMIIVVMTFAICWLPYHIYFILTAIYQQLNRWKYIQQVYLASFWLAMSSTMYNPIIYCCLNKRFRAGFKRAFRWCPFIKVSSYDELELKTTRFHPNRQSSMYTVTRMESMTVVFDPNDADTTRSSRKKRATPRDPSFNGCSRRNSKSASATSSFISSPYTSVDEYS

[10] = molecular target: Substance-P receptor (Cavia porcellus) (UniProt P30547); test: In vivo binding affinity towards Tachykinin receptor 1 after oral administration in presence of agonist ASMSP in guinea pig pulmonary tissue in lung plasma extravation assay; type: organism-based
Outline: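 Guinea pig lung plasma extravasation model. Antagonist dosed orally; NK1-selective agonist ASMSP challenge 2 h postdose. Single ED50 calculated from dose response in three to six animals per dose over 4–5 dose levels, doses staggered across several days.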

[11] = molecular target: Substance-P receptor (Homo sapiens, UniProt P25103); test: Inhibition of binding of [3H]SP to Tachykinin receptor 1 of human tachykinin receptor expressed in mouse erythroleukemia cells; type: cell-based
Chain of Substance-P receptor (P25103 whole entry): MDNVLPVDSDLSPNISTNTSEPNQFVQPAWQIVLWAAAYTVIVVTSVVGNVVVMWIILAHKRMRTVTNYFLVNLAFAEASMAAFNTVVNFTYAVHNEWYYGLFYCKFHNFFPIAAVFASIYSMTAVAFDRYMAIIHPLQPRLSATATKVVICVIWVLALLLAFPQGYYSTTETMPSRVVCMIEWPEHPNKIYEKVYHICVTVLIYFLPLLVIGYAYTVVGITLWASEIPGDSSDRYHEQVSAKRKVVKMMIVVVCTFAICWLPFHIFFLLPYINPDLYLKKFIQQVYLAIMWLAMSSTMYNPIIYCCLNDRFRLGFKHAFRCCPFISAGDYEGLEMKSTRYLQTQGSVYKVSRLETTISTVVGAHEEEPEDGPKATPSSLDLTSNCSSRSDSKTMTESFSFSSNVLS

[12] = Bioavailability in rat (dose 1-10 uM/kg i.v.); type: ADME, organism-based; settings: in vivo, iv
Outline: as §1

pKB [1] | pKB [2] | SMILES | also measured
7.78 | 6.99 | CN(C[C@@H](CCN1CCC(c2ccccc2[S@+](C)[O-])CC1)c1ccc(Cl)c(Cl)c1)C(=O)c1cc(C#N)c(Br)c2ccccc12 | 
7.51 | 7.81 | CNC(=O)C1(N2CCOCC2=O)CCN(CC[C@H](CN(C)C(=O)c2cc(C#N)cc3ccccc23)c2ccc(Cl)c(Cl)c2)CC1 | 
8.18 | 7.86 | CN(C[C@@H](CCN1CCC(N2CCCNC2=O)CC1)c1ccc(Cl)c(Cl)c1)C(=O)c1cc(C#N)cc2ccccc12 | 
7.92 | 6.84 | COC(=O)c1ccc(C2CCN(CC[C@H](CN(C)C(=O)c3cc(C#N)cc4ccccc34)c3ccc(Cl)c(Cl)c3)CC2)c([S+](C)[O-])c1 (mixture of isomers) | 
7.88 | 7.7 | COc1c(C#N)cc2ccccc2c1C(=O)N(C)C[C@@H](CCN1CCC(C(=O)N(C)C)(N2CCCCC2=O)CC1)c1ccc(Cl)c(Cl)c1 | 
7.77 | 6.42 | CN(C[C@@H](CCN1CCC(c2ccccc2[S@+](C)[O-])CC1)c1ccc(Cl)c(Cl)c1)C(=O)c1cc(C#N)cc2cc(C#N)ccc12 | 
8.02 | 7.31 | CN(C[C@@H](CCN1CCC(c2ccccc2[S@+](C)[O-])CC1)c1ccc(Cl)c(Cl)c1)C(=O)c1cc(C#N)cc2cc(O)ccc12 | 
8.55 | 7.79 | CNC(=O)C1(N2CCOCC2=O)CCN(CC[C@H](CN(C)C(=O)c2c(OC)c(C#N)cc3ccccc23)c2ccc(Cl)c(Cl)c2)CC1 | 
7.76 | 7.65 | CN(C[C@@H](CCN1CCC(c2ccccc2[S@+](C)[O-])CC1)c1ccc(Cl)c(Cl)c1)C(=O)c1cc(C#N)c(C#N)c2ccccc12 | 
7 | 7.97 | COc1ccc2c(C(=O)N(C)C[C@@H](CCN3CCC(c4ccccc4[S@+](C)[O-])CC3)c3ccc(Cl)c(Cl)c3)cc(C#N)cc2c1 | 
8.26 | 8.34 | CN(C[C@@H](CCN1CCC(c2cc(F)ccc2[S+](C)[O-])CC1)c1ccc(Cl)c(Cl)c1)C(=O)c1cc(C#N)cc2ccccc12 (mixture of isomers) | 
8.53 | 6.92 | CN(C[C@@H](CCN1CCC(c2ccc(C(N)=O)cc2[S+](C)[O-])CC1)c1ccc(Cl)c(Cl)c1)C(=O)c1cc(C#N)cc2ccccc12 (mixture of isomers) | 
8.45 | 7.92 | COc1c(C#N)cc2ccccc2c1C(=O)N(C)C[C@@H](CCN1CCC(N2CCCNC2=O)CC1)c1ccc(Cl)c(Cl)c1 | 
8.01 | 8.38 | CN(C[C@@H](CCN1CCC(c2ccc(F)cc2[S@+](C)[O-])CC1)c1ccc(Cl)c(Cl)c1)C(=O)c1cc(C#N)cc2ccccc12 | dose ratio [3]: 4; dose ratio [4]: 126; dose ratio [5]: 5; dose ratio [6]: 153
8.53 | 7.8 | Cc1c(C#N)cc(C(=O)N(C)C[C@@H](CCN2CCC(c3ccccc3[S@+](C)[O-])CC2)c2ccc(Cl)c(Cl)c2)c2ccccc12 | 
7.87 | 6.38 | CN(C[C@@H](CCN1CCC(c2ccc(C(=O)O)cc2[S+](C)[O-])CC1)c1ccc(Cl)c(Cl)c1)C(=O)c1cc(C#N)cc2ccccc12 (mixture of isomers) | 
8.46 | 8.55 | CN(C[C@@H](CCN1CCC(c2cc(Br)ccc2[S+](C)[O-])CC1)c1ccc(Cl)c(Cl)c1)C(=O)c1cc(C#N)cc2ccccc12 (mixture of isomers) | 
7.33 | 8.44 | CNC(=O)C1(N2CCCCC2=O)CCN(CC[C@H](CN(C)C(=O)c2cc(C#N)cc3ccccc23)c2ccc(Cl)c(Cl)c2)CC1 | 
7.6 | 8.22 | CNC(=O)C1(N2CCCNC2=O)CCN(CC[C@H](CN(C)C(=O)c2cc(C#N)cc3ccccc23)c2ccc(Cl)c(Cl)c2)CC1 | 
7.25 | 6.83 | CN(C[C@@H](CCN1CCC(c2c(F)cccc2[S+](C)[O-])CC1)c1ccc(Cl)c(Cl)c1)C(=O)c1cc(C#N)cc2ccccc12 (some centres not stated) | 
 |  | COc1c(C#N)cc2ccccc2c1C(=O)N(C)C[C@@H](CCN1CCC(c2ccccc2[S@+](C)[O-])CC1)c1ccc(Cl)c(Cl)c1 | Ki [7]: 67 nM; bioavailability [8]: 51%; Ki [9]: 220 nM; ED50 [10]: 0.07 µmol/kg; Ki [11]: 0.17 nM; bioavailability [12]: 12%; dose ratio [3]: 610; dose ratio [5]: 2; dose ratio [6]: 14
 | 8.48 | CN(C[C@@H](CCN1CCC(c2ccccc2[S+](C)[O-])CC1)c1ccc(Cl)c(Cl)c1)C(=O)c1cc(C#N)cc2ccccc12 (mixture of isomers) | 
8.93 | 8.34 | CN(C[C@@H](CCN1CCC(c2ccc(O)cc2[S+](C)[O-])CC1)c1ccc(Cl)c(Cl)c1)C(=O)c1cc(C#N)cc2ccccc12 (mixture of isomers) | 
8 | 8.12 | CN(C[C@@H](CCN1CCC(c2ccc(Br)cc2[S@+](C)[O-])CC1)c1ccc(Cl)c(Cl)c1)C(=O)c1cc(C#N)cc2ccccc12 | dose ratio [4]: 11; dose ratio [6]: 30
6.75 | 6.2 | CN(C[C@@H](CCN1CCC(c2ccccc2[S@+](C)[O-])CC1)c1ccc(Cl)c(Cl)c1)C(=O)c1cc(C#N)c(F)c2ccccc12 | 
 |  | CCN1C(=O)c2ccccc2[C@H]1[C@@H](CCN1CCC(c2ccccc2[S@+](C)[O-])CC1)c1ccc(Cl)c(Cl)c1 | Ki [7]: 0.92 nM; Ki [9]: 9190 nM
8.14 | 8.11 | CNC(=O)C1(N2CCCNC2=O)CCN(CC[C@H](CN(C)C(=O)c2c(OC)c(C#N)cc3ccccc23)c2ccc(Cl)c(Cl)c2)CC1 | 
8.85 | < 7 | COC(=O)c1ccc(C2CCN(CC[C@H](CN(C)C(=O)c3c(OC)c(C#N)cc4ccccc34)c3ccc(Cl)c(Cl)c3)CC2)c([S+](C)[O-])c1 (some centres not stated) | 
7.36 | 8.52 | CN(C)C(=O)C1(N2CCCCC2=O)CCN(CC[C@H](CN(C)C(=O)c2cc(C#N)cc3ccccc23)c2ccc(Cl)c(Cl)c2)CC1 | 
7.33 | 8.27 | CN(C[C@@H](CCN1CCC(c2ccc([S+](C)[O-])cc2[S+](C)[O-])CC1)c1ccc(Cl)c(Cl)c1)C(=O)c1cc(C#N)cc2ccccc12 (mixture of isomers) | 
